Experimental data as given in ChEMBL document CHEMBL1126879, “A new series of imidazolones: highly specific and potent nonpeptide AT1 angiotensin II receptor antagonists” (J Med Chem, 1993).

What was measured:
[1] = biological target: T1, Type-1 angiotensin II receptor B (Rattus norvegicus, UniProt P29089); test: Binding affinity for Angiotensin II receptor, type 1 measured by ability to displace [125I]- A II from its specific binding site in rat liver membrane; format: cell membranes
T1 sequence (P29089 whole entry): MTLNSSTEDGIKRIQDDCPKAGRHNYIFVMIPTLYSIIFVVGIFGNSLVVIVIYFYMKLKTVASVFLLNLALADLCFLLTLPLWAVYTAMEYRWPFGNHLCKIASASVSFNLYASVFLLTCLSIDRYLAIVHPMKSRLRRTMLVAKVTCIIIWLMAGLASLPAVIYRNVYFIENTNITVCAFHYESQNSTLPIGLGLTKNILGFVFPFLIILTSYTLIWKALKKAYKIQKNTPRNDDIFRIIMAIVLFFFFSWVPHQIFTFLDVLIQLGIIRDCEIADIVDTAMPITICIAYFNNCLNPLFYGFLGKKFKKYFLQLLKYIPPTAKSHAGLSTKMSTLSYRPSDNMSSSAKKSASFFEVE
In short: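 Purified plasma membranes from male Sprague-Dawley rat liver, isolated on a sucrose gradient, 20–30 μg protein per assay. Filtered, then gamma counted. Nonspecific binding with 1 μM unlabeled AII. Triplicates; IC50 and Hill coefficient from Hill plots.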

Oryctolagus cuniculus = organism: Oryctolagus cuniculus; test: Antagonistic activity through inhibition of A II induced contractions on rabbit aortic strips; format: functional; settings: Aorta

| IC50 [1] [nM] | IC50 (Oryctolagus cuniculus) [nM] | SMILES |
| --- | --- | --- |
| 110 | 420 | CCCCC1=NC2(CCN(Cc3ccccc3)CC2)C(=O)N1Cc1ccc(-c2ccccc2C(=O)O)cc1 |
| 38 | 42 | CCCCC1=NC2(CCC2)C(=O)N1Cc1ccc(-c2ccccc2C(=O)O)cc1 |
| 60 | 240 | CCCCC1=NC2(Cc3ccccc3C2)C(=O)N1Cc1ccc(-c2ccccc2C(=O)O)cc1 |
| 800 |  | CCCCC1=NC2(CCN(C(=O)C(N)CC(=O)O)CC2)C(=O)N1Cc1ccc(-c2ccccc2C(=O)O)cc1 (stereo not given) |
| 2500 | 3900 | O=C(O)c1ccccc1-c1ccc(CN2C(=O)C3(CCCC3)N=C2Cc2ccccc2)cc1 |
| 18 | 130 | CCCCC1=NC2(CCN(C(C)=O)CC2)C(=O)N1Cc1ccc(-c2ccccc2C(=O)O)cc1 |
| 350 | 350 | CCCCC1=NC2(CCCCCCCCCC2)C(=O)N1Cc1ccc(-c2ccccc2C(=O)O)cc1 |
| 62 | 23 | CCCCC1=NC2(C(=O)N1Cc1ccc(-c3ccccc3C(=O)O)cc1)C1CC3CC(C1)CC2C3 (stereo not given) |
| 3000 | 5400 | CCCCC1=NC(c2ccccc2)(c2ccccc2)C(=O)N1Cc1ccc(-c2ccccc2C(=O)O)cc1 |
| 47 | 200 | CCCCC1=NC2(CCOCC2)C(=O)N1Cc1ccc(-c2ccccc2C(=O)O)cc1 |
| 1800 | > 10000 | CCCCC1=NC2(CCCC2)C(=O)N1Cc1ccc(-c2ccccc2C(=O)OC)cc1 |
| 80 | 52 | CCCCC1=NC2(CCCC2)C(=S)N1Cc1ccc(-c2ccccc2C(=O)O)cc1 |
| 440 | > 10000 | CCCCC1=NC2(CCCC2)C(=O)N1Cc1ccc(-c2ccccc2C#N)cc1 |
| 1.3 | 4 | CCCCC1=NC2(CCCC2)C(=O)N1Cc1ccc(-c2ccccc2-c2nnn[nH]2)cc1 [IRBESARTAN] |
|  | 25 | CCCCc1nc(Cl)c(CO)n1Cc1ccc(-c2ccccc2-c2nnn[nH]2)cc1 [LOSARTAN] |
| 2.4 | 2.3 | CNCC(=O)N[C@@H](CCCNC(=N)N)C(=O)N[C@H](C(=O)N[C@@H](Cc1ccc(O)cc1)C(=O)N[C@H](C(=O)N[C@@H](Cc1cnc[nH]1)C(=O)N1CCC[C@H]1C(=O)N[C@@H](C)C(=O)O)C(C)C)C(C)C [SARALASIN] |
